Data: paper PMC12644240 (International Journal of Nanomedicine, 2025)

Tests used:
Aqueous solubility study = type: physicochemical; conditions: bidistilled water, 37 °C, 72 h stirring, n = 3
Method in brief: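 Excess drug (raw powder), coarse suspension or nanosuspension stirred in bidistilled water at 37 °C for 72 h. Samples were centrifuged twice at 15,000 rpm for 30 min, and the clear supernatant was diluted. Drug was quantified by HPLC (C18 column; water:ACN:acetic acid […]; 0.7 mL/min; 306 nm) against a linear calibration curve. n = 3, mean ± SD.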

[1] = Dissolution study in PBS pH 7.4 under sink conditions; type: physicochemical; conditions: PBS pH 7.4, 37 °C
Method in brief: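 Nanosuspension, coarse suspension or raw powder (1 mg drug each, liquid doses confirmed by HPLC) was added to 100 mL PBS pH 7.4 at 37 °C with magnetic stirring under sink conditions. Samples taken at 1–30 min and 1–8 h were replaced with fresh medium and centrifuged at 15000 rpm for 20 min. Supernatant was assayed by HPLC at 306 nm. At least triplicate, mean ± SD.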

human CRBN = conditions: cited from earlier work
SALL4 and Aiolos = conditions: cited from earlier work
embryonic models = conditions: cited from earlier work
[2] = cited from earlier work; for Dissolution after one minute, coarse suspension / Dissolution after one minute, nanosuspension: 1 min; for Dissolution after one minute, nanosuspension: nanosuspension with Tween 80 as stabilizer
[3] = cited from earlier work

Compound: Nc1cccc2c1C(=S)N(C1CCC(=O)NC1=O)C2=O (stereo not shown) [MTPOM, 3-monothiopomalidomide]
- Aqueous solubility (Aqueous solubility study): 4.8 ± 0.2 µg/mL
- Drug dissolved at first time point (1 minute) ([1]; 1 min): approximately 22%
- Drug dissolved at end of test (8 hours) ([1]; 8 h): 44%
- Binding to human CRBN (human CRBN): binds to human CRBN
- Degradation of neosubstrates SALL4 and Aiolos (SALL4 and Aiolos): without triggering the subsequent degradation
- Risk of teratogenicity (embryonic models): significantly attenuated risk of teratogenicity

Compound: COc1ccc2c(c1)c(CC(=O)O)c(C)n2C(=O)c1ccc(Cl)cc1 [indomethacin]
- Dissolution after one minute, coarse suspension [2]: approximately 20%
- Dissolution after 30 minutes, coarse suspension [2]: 40–50%
- Dissolution after one minute, nanosuspension [2]: almost complete dissolution

Compound: CCC(C)n1ncn(-c2ccc(N3CCN(c4ccc(OCC5COC(Cn6cncn6)(c6ccc(Cl)cc6Cl)O5)cc4)CC3)cc2)c1=O (stereo not shown) [itraconazole]
- Dissolution after one minute, coarse suspension [2]: approximately 20%
- Dissolution after 30 minutes, coarse suspension [2]: 40–50%
- Dissolution after one minute, nanosuspension [2]: almost complete dissolution

Compound: CC[C@@H]([C@H](C)O)n1ncn(-c2ccc(N3CCN(c4ccc(OC[C@@H]5CO[C@@](Cn6cncn6)(c6ccc(F)cc6F)C5)cc4)CC3)cc2)c1=O [posaconazole]
- Average diameter when nanosized via media milling [3]: 185 nm
